# Columns and labels:
# HEp-2 [1] = test: Cytotoxicity against human Hep2 cells after 48 hrs by SRB assay; assay type: functional, cell-based; settings: HEp-2, 48 h
# Outline: (§1)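 SRB assay per Skehan: compounds at 5.0, 12.5, 25 and 50 were added to cell monolayers in triplicate wells per dose for 48 h at 37 °C, 5% CO2. Cells were then fixed and stained with SRB, excess stain was removed with acetic acid, and bound dye was recovered in Tris EDTA. Surviving fraction was plotted against concentration, and IC50 was read from the dose–response curves.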
# HCT-116 [2] = test: Cytotoxicity against human HCT116 cells after 48 hrs by SRB assay; assay type: functional, cell-based; settings: HCT-116, 48 h; outline: as §1
# HEp-2 [3] = test: Cytotoxicity against human Hep2 cells assessed as surviving fraction at 25 ug/ml after 48 hrs by SRB assay relative to control; assay type: functional; outline: as §1
# Micrococcus luteus = test: Antibacterial activity against Sarcina lutea ATCC 934 at 5 mg/ml after 24 hrs by agar disc diffusion method; assay type: functional; settings: ATCC 934, 24 h, read-out: DIZ
# Outline: (§2)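 Agar well-diffusion using 1 cm wells, each loaded with 100 of compound solution (5 mg/mL in DMF). Bacteria were maintained on nutrient agar and plated as a standard suspension. Plates were incubated 24 h at 35 °C, and inhibition zone diameters were measured.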
# Staphylococcus aureus = test: Antibacterial activity against Staphylococcus aureus NCTC 7447 at 5 mg/ml after 24 hrs by agar disc diffusion method; assay type: functional; settings: NCTC 7447, 24 h, read-out: DIZ; outline: as §2
# HCT-116 [4] = test: Cytotoxicity against human HCT116 cells assessed as surviving fraction at 5 ug/ml after 48 hrs by SRB assay relative to control; assay type: functional; outline: as §1
# HeLa [5] = test: Cytotoxicity against human HeLa cells assessed as surviving fraction at 5 ug/ml after 48 hrs by SRB assay relative to control; assay type: functional; outline: as §1
# MCF7 [6] = test: Cytotoxicity against human MCF7 cells assessed as surviving fraction at 25 ug/ml after 48 hrs by SRB assay relative to control; assay type: functional; outline: as §1
# HeLa [7] = test: Cytotoxicity against human HeLa cells assessed as surviving fraction at 25 ug/ml after 48 hrs by SRB assay relative to control; assay type: functional; outline: as §1
# HCT-116 [8] = test: Cytotoxicity against human HCT116 cells assessed as surviving fraction at 25 ug/ml after 48 hrs by SRB assay relative to control; assay type: functional; outline: as §1
# HepG2 [9] = test: Cytotoxicity against human HepG2 cells assessed as surviving fraction at 12.5 ug/ml after 48 hrs by SRB assay relative to control; assay type: functional; outline: as §1
# HeLa [10] = test: Cytotoxicity against human HeLa cells assessed as surviving fraction at 50 ug/ml after 48 hrs by SRB assay relative to control; assay type: functional; outline: as §1
# HEp-2 [11] = test: Cytotoxicity against human Hep2 cells assessed as surviving fraction at 12.5 ug/ml after 48 hrs by SRB assay relative to control; assay type: functional; outline: as §1
# Bacillus subtilis = test: Antibacterial activity against Bacillus subtilis NCTC 1040 at 5 mg/ml after 24 hrs by agar disc diffusion method; assay type: functional; settings: NCTC 1040, 24 h, read-out: DIZ; outline: as §2
# HCT-116 [12] = test: Cytotoxicity against human HCT116 cells assessed as surviving fraction at 12.5 ug/ml after 48 hrs by SRB assay relative to control; assay type: functional; outline: as §1
# HepG2 [13] = test: Cytotoxicity against human HepG2 cells after 48 hrs by SRB assay; assay type: functional, cell-based; settings: HepG2, 48 h; outline: as §1
# MCF7 [14] = test: Cytotoxicity against human MCF7 cells assessed as surviving fraction at 50 ug/ml after 48 hrs by SRB assay relative to control; assay type: functional; outline: as §1
# MCF7 [15] = test: Cytotoxicity against human MCF7 cells assessed as surviving fraction at 5 ug/ml after 48 hrs by SRB assay relative to control; assay type: functional; outline: as §1
# HeLa [16] = test: Cytotoxicity against human HeLa cells after 48 hrs by SRB assay; assay type: functional, cell-based; outline: as §1
# HeLa [17] = test: Cytotoxicity against human HeLa cells assessed as surviving fraction at 12.5 ug/ml after 48 hrs by SRB assay relative to control; assay type: functional; outline: as §1
# HCT-116 [18] = test: Cytotoxicity against human HCT116 cells assessed as surviving fraction at 50 ug/ml after 48 hrs by SRB assay relative to control; assay type: functional; outline: as §1
# HepG2 [19] = test: Cytotoxicity against human HepG2 cells assessed as surviving fraction at 25 ug/ml after 48 hrs by SRB assay relative to control; assay type: functional; outline: as §1
# MCF7 [20] = test: Cytotoxicity against human MCF7 cells after 48 hrs by SRB assay; assay type: functional, cell-based; settings: MCF7, 48 h; outline: as §1
# HepG2 [21] = test: Cytotoxicity against human HepG2 cells assessed as surviving fraction at 5 ug/ml after 48 hrs by SRB assay relative to control; assay type: functional; outline: as §1
# HEp-2 [22] = test: Cytotoxicity against human Hep2 cells assessed as surviving fraction at 5 ug/ml after 48 hrs by SRB assay relative to control; assay type: functional; outline: as §1
# [23] = Antitumor activity against mouse EAC cells assessed as inhibition of cell viability at 100 ug/ml by Trypan blue assay; assay type: functional; settings: Ehrlich
# Outline: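 EAC cells were taken by needle aspiration of ascitic fluid from preinoculated mice and diluted 1:10 in saline. Then 0.1 mL of cell suspension, 0.8 mL RPMI 1640 and 0.1 mL compound were incubated 2 h at 37 °C. Dead cells were counted by trypan blue exclusion, and % non-viable = non-viable/total cells × 100.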
# Candida albicans = test: Antifungal activity against Candida albicans IMRU 3669 at 5 mg/ml by agar disc diffusion method; assay type: functional; settings: read-out: DIZ
# HepG2 [24] = test: Cytotoxicity against human HepG2 cells assessed as surviving fraction at 50 ug/ml after 48 hrs by SRB assay relative to control; assay type: functional; outline: as §1
# HEp-2 [25] = test: Cytotoxicity against human Hep2 cells assessed as surviving fraction at 50 ug/ml after 48 hrs by SRB assay relative to control; assay type: functional; outline: as §1
# Escherichia coli = test: Antibacterial activity against Escherichia coli NCTC 10416 at 5 mg/ml after 24 hrs by agar disc diffusion method; assay type: functional; settings: NCTC 10416, 24 h, read-out: DIZ; outline: as §2
# Aspergillus flavus = test: Antifungal activity against Aspergillus flavus at 5 mg/ml by agar disc diffusion method; assay type: functional; settings: read-out: DIZ
# MCF7 [26] = test: Cytotoxicity against human MCF7 cells assessed as surviving fraction at 12.5 ug/ml after 48 hrs by SRB assay relative to control; assay type: functional; outline: as §1
SMILES,IC50 (HEp-2 [1]),IC50 (HCT-116 [2]),Activity (HEp-2 [3]),zone of inhibition at 5000 µg/mL (Micrococcus luteus),zone of inhibition at 5000 µg/mL (Staphylococcus aureus),Activity (HCT-116 [4]),Activity (HeLa [5]),Activity (MCF7 [6]),Activity (HeLa [7]),Activity (HCT-116 [8]),Activity (HepG2 [9]),Activity (HeLa [10]),Activity (HEp-2 [11]),zone of inhibition at 5000 µg/mL (Bacillus subtilis),Activity (HCT-116 [12]),IC50 (HepG2 [13]),Activity (MCF7 [14]),Activity (MCF7 [15]),IC50 (HeLa [16]),Activity (HeLa [17]),other results
N=C1C(=S)N(c2ccc(Cl)cc2)C(=O)N1Cc1ccccc1,3.28 µg/mL,4.19 µg/mL,0.16,20 mm,21 mm,0.24,0.44,0.16,0.29,0.16,0.22,0.33,0.22,21 mm,0.22,4.34 µg/mL,0.2,0.49,9.68 µg/mL,0.18,Activity (HCT-116 [18]): 0.28; Activity (HepG2 [19]): 0.21; IC50 (MCF7 [20]): 4.65 µg/mL; Activity (HepG2 [21]): 0.45; Activity (HEp-2 [22]): 0.24; inhibition at 100 µg/mL [23]: 80%; zone of inhibition at 5000 µg/mL (Candida albicans): 22 mm; Activity (HepG2 [24]): 0.3; Activity (HEp-2 [25]): 0.28; zone of inhibition at 5000 µg/mL (Escherichia coli): 22 mm; zone of inhibition at 5000 µg/mL (Aspergillus flavus): 18 mm; Activity (MCF7 [26]): 0.12
COc1ccc(N2C(=O)N(c3ccc(SC)cc3)C(=N)C2=S)c(OC)c1,12.1 µg/mL,10.6 µg/mL,0.2,18 mm,18 mm,0.74,0.74,0.19,0.2,0.24,0.47,0.22,0.49,18 mm,0.42,11.8 µg/mL,0.28,0.68,9.83 µg/mL,0.37,Activity (HCT-116 [18]): 0.35; Activity (HepG2 [19]): 0.19; IC50 (MCF7 [20]): 12 µg/mL; Activity (HepG2 [21]): 0.69; Activity (HEp-2 [22]): 0.71; inhibition at 100 µg/mL [23]: 70%; zone of inhibition at 5000 µg/mL (Candida albicans): 20 mm; Activity (HepG2 [24]): 0.24; Activity (HEp-2 [25]): 0.27; zone of inhibition at 5000 µg/mL (Escherichia coli): 19 mm; zone of inhibition at 5000 µg/mL (Aspergillus flavus): 14 mm; Activity (MCF7 [26]): 0.49
COc1ccc(N2C(=N)C(=S)N(c3ccc(OC)cc3OC)C2=O)cc1,3.89 µg/mL,3.73 µg/mL,0.21,24 mm,20 mm,0.35,0.21,0.18,0.17,0.19,0.28,0.23,0.2,20 mm,0.26,4.34 µg/mL,0.27,0.25,3.12 µg/mL,0.16,Activity (HCT-116 [18]): 0.29; Activity (HepG2 [19]): 0.19; IC50 (MCF7 [20]): 3.28 µg/mL; Activity (HepG2 [21]): 0.42; Activity (HEp-2 [22]): 0.36; inhibition at 100 µg/mL [23]: 80%; zone of inhibition at 5000 µg/mL (Candida albicans): 22 mm; Activity (HepG2 [24]): 0.23; Activity (HEp-2 [25]): 0.28; zone of inhibition at 5000 µg/mL (Escherichia coli): 24.5 mm; zone of inhibition at 5000 µg/mL (Aspergillus flavus): 17 mm; Activity (MCF7 [26]): 0.17

# — ChEMBL document CHEMBL1782009, “Synthesis and characterization of new types of halogenated and alkylated imidazolidineiminothiones and a comparative study of their antitumor, antibacterial, and antifungal activities” (Eur J Med Chem, 2011)
